The values that follow come from ChEMBL document CHEMBL4342502, “Synthesis and Antichlamydial Activity of Molecules Based on Dysregulators of Cylindrical Proteases” (J Med Chem, 2020).

Values after ≈ are worked out from the molar mass of the structure shown. Active and inactive are the calls of the source. The calls are words filed in the database; no cut-off is given here.

The nature of data set [1]: Mutagenicity in Drosophila melanogaster somatic cells assessed as frequency of clone formation in HB crosses at 0.25 to 1 mM by SMART assay. It is filed as ADME. The following applies: 1000 µM. In a few lines:
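Drosophila SMART wing-spot assay, ST and HB crosses. Third-instar larvae (72 ± 4 h) placed on hydrated instant mashed potato medium containing compound at 0.25, 0.5 or 1.0 mM final. Negative control: water with 1% Tween-80 and 3% ethanol. Statistics by Frei and Würgler two-sided U test, P≤0.05.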

Data set [2] is described as follows: Activation of recombinant mouse C-terminal 6xHis-tagged ClpP expressed in Escherichia coli assessed as induction of casein degradation at 0.1 to 1 uM using FITC-labelled casein as substrate pretreated with enzyme for 30 mins followed by substrate addition and measured every 3 mins for 3 hrs in absence of AAA+ chaperone by fluorescence based tecan-plate reader assay. In a few lines: (§1)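 Recombinant C-terminal His6-tagged ClpP, expressed in a clpAPX-null E. coli strain and purified (mammalian ClpP without mitochondrial signal, codon-optimized). ClpP at 1 or 0.1 μM (E. coli), 1 μM (human, mouse) or 6 μM (chlamydial ClpP1 and ClpP2) preincubated with compound or DMSO, 30 min, 32 °C, in HEPES pH 7.6/KCl/MgCl2/DTT/glycerol buffer. 20 μM FITC-casein then added. Fluorescence (ex 490/em 525 nm) read every 3 min for 3 h. At least three runs on at least two protein preparations.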

Data set [3] concerns Chlamydia trachomatis. Kind of data set: Activation of recombinant Chlamydia trachomatis Serovar LGV-L2 C-terminal 6xhis-tagged ClpP1 expressed in Escherichia coli assessed as induction of casein degradation at 0.1 to 1 uM using FITC-labelled casein as substrate pretreated with enzyme for 30 mins followed by substrate addition and measured every 3 mins for 3 hrs in absence chaperone by fluorescence based tecan-plate reader assay. In a few lines: as §1

Data set [4] concerns Chlamydia trachomatis. Put plainly: Activation of recombinant Chlamydia trachomatis Serovar LGV-L2 C-terminal 6xhis-tagged ClpP2 expressed in Escherichia coli assessed as induction of casein degradation at 0.1 to 1 uM using FITC-labelled casein as substrate pretreated with enzyme for 30 mins followed by substrate addition and measured every 3 mins for 3 hrs in absence of AAA+ chaperone by fluorescence based tecan-plate reader assay. The gist of the method: as §1

The subject of a further data set is Escherichia coli. Kind of data set: Antibacterial activity against Escherichia coli K12 assessed as bacterial growth inhibition at 32 ug/ml measured after 16 hrs by broth microdilution method. The following applies: K-12. The class given is functional, organism-based. The gist of the method:
(§2)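 Broth microdilution in Mueller Hinton broth, triplicate. Direct colony suspension at 1.5 x 10^8 CFU/mL diluted to ~10^5 CFU/mL. Serial dilutions made from DMSO stocks at 1 mg/mL; vancomycin positive control, blank medium negative control. Incubated 16 h at optimum temperature. MIC is the lowest concentration without visible growth at 600 nm; mean of triplicate determinations.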

The next data set relates to Pseudomonas aeruginosa. Kind of data set: Antibacterial activity against Pseudomonas aeruginosa ATCC 27853 assessed as bacterial growth inhibition at 32 ug/ml measured after 16 hrs by broth microdilution method. The class given is functional, organism-based.
A further data set concerns Acinetobacter baumannii. Put plainly: Antibacterial activity against Acinetobacter baumannii ATCC 19606 assessed as bacterial growth inhibition at 32 ug/ml measured after 16 hrs by broth microdilution method. The class given is functional, organism-based. The following applies: ATCC 19606 = CIP 70.34 = JCM 6841.
The subject of the next data set is Staphylococcus aureus. Put plainly: Antibacterial activity against Staphylococcus aureus JE2 assessed as bacterial death up to 256 ug/ml measured after 16 hrs by broth microdilution method. It is filed as functional, organism-based. In a few lines: as §2
Data set [5] in a line: Hepatic intrinsic clearance in human liver microsomes at 1 ug/ml measured per kg body weight up to 60 mins by LC-MS/MS analysis. The class given is ADME, Microsome. The following applies: 1 h.
Data set [6] in a line: Stability of compound in human liver microsomes at 1 ug/ml measured up to 60 mins in absence of NADPH by LC-MS/MS analysis. It is filed as ADME, Microsome. Conditions: 1 h. The gist of the method: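 Human liver microsomes (1.0 mg/mL protein) in 100 mM phosphate pH 7.4 with 10 mM MgCl2 and 2 mM NADPH, preincubated 10 min at 37 °C. Reaction started with compound at 1 μg/mL. Sampled at 0, 5, 15, 20, 30, 45 and 60 min and quenched in methanol with internal standard. Controls: no NADPH (negative), testosterone (positive). Analysed by LC-MS/MS, triplicate.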

Data set [7] is described as follows: Stability of the compound in simulated gastric fluid at 50 uM and pH 1.2 at 37 degree C measured up to 120 mins by HPLC-ESI/MS analysis. Conditions: simulated gi fluid, pH 1.2, 2 h.
Another data set concerns HEp-2. Put plainly: Toxicity in human Hep2 cells infected with Chlamydia trachomatis Serovar LGV-L2 at 100 ug/ml treated at 8 hrs post-infection and 24 hrs later re-infecting fresh Hep2 cells monolayer with infected cells and measured at 24 hrs post re-infection by immunofluorescence staining based microscopy analysis. It is filed as cell-based.
Data set [8] concerns Chlamydia trachomatis. Put plainly: Anti-chlamydial activity against Chlamydia trachomatis Serovar LGV-L2 infected in Hep2 cells assessed as reduction in chlamydial inclusion growth treated at 8 hrs post-infection and 24 hrs later re-infecting fresh Hep2 cells monolayer with infected cells and measured at 24 hrs post re-infection by immunofluorescence staining based microscopy analysis. It is filed as functional, organism-based. The gist of the method: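 HEp-2 cells grown in DMEM with 2% L-glutamine and 10% FBS at 37 °C. Infected with C. trachomatis L2 at MOI 1, with compound added in triplicate at 8 hpi. At 24 hpi, lysates were collected in sucrose storage medium, frozen at −80 °C and passed as 10-fold dilutions onto fresh HEp-2. After 24 h, stained with goat anti-MOMP then Alexa488 secondary. IFU taken as mean inclusions across 15 fields (20x), corrected for dilution.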

The test system of data set [9] is Chlamydia trachomatis. Kind of data set: Anti-chlamydial activity against Chlamydia trachomatis Serovar LGV-L2 infected in Hep2 cells assessed as reduction in chlamydial inclusion yield at 50 ug/ml treated at 8 hrs post infection and incubated for 16 hrs followed by compound washout and further incubated for 24 hrs by immunofluorescence staining based microscopic assay. The class given is functional, organism-based. The gist of the method:
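Medium was then removed, wells washed three times with Hanks' balanced salt solution, and compound-free medium added; incubation continued 24 h. Read-out by IFU re-infection and anti-MOMP immunofluorescence, as in the IFU protocol.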

Data set [10] in a line: Drug metabolism in human liver microsomes assessed as 1-[4-[(4-chlorophenyl)methyl]piperazin-1-yl]-2-methyl-2-[[5-(trifluoromethyl)-2-pyridyl]sulfonyl]propan-1-one formation at 1 ug/ml after 10 to 60 mins by LC-MS/MS analysis. It is filed as ADME, Microsome.
For data set [11], the system named is Chlamydia trachomatis. Put plainly: Activation of recombinant Chlamydia trachomatis Serovar LGV-L2 C-terminal 6xhis-tagged ClpP1/ClpP2 dimer expressed in Escherichia coli assessed as induction of casein degradation at 0.1 to 1 uM using FITC-labelled casein as substrate pretreated with enzyme for 30 mins followed by substrate addition and measured every 3 mins for 3 hrs in presence of AAA+ chaperone by fluorescence based tecan-plate reader assay.

With `CC(C)(C(=O)NCCCc1ccccc1)S(=O)(=O)c1ccc(C(F)(F)F)cc1`, the Activity result in data set [1] is listed as “Non-Toxic”; in data set [2] it was “Active”. Moreover, the result in the data set on Chlamydia trachomatis [3] and in the data set with Chlamydia trachomatis [4] was Active. Moreover, the inhibition entry in the data set with Escherichia coli, in the data set on Pseudomonas aeruginosa and in the data set on Acinetobacter baumannii was “inactive” each time. Further, the result in the data set on Staphylococcus aureus was inactive. The molecule further came in with a CLH in data set [5] of 53.4 L/h/kg. The Stability entry in data set [6] and in [7] was “Stable” in each case.
In the case of `CC(C)(C(=O)N1CCN(Cc2ccc(Cl)cc2)CC1)S(=O)(=O)c1ccc(C(F)(F)F)cn1`, the figures for the Activity result (in data set [1]; with HEp-2; in [2]) were “Non-Toxic”, “Non-Toxic” and “Not Active”, respectively. In addition, in the data set on Chlamydia trachomatis [8], the inhibition entry is “Dose-dependent effect”. In addition, the half-maximal inhibitory concentration (IC50) with Chlamydia trachomatis [8] (Serovar LGV-L2, HEp-2) is 5.2 mg/L (≈ 10.6 µM). Further, the inhibition entry in the data set with Chlamydia trachomatis [9], in the data set with Escherichia coli, in the data set on Pseudomonas aeruginosa and in the data set on Acinetobacter baumannii was “inactive” in each case. Moreover, the result with Chlamydia trachomatis [3], with Chlamydia trachomatis [4], in the data set with Staphylococcus aureus and with Chlamydia trachomatis [11] was inactive. For the same molecule, the Stability result in data set [6] and in data set [7] was “Stable” each time. Moreover, in [10], the Drug metabolism result is on record as “Metabolite_Detected”.
